Measurements gathered from unrelated publications.
Target: Serine/threonine-protein kinase pim-3 (PIM3, Homo sapiens, UniProt Q86V86)

SMILES	assay	conditions	endpoint	result
Cn1c2c(c3ccc(Cl)c(Cl)c31)C(C#N)C1(CCNCC1)NC2=O (racemic)	thermal stability, DSF	10 µM	ΔTm	> 8 °C
CCN(CC)c1ccc(C2=NNC(=O)CC2C)cc1[N+](=O)[O-] (stereo not shown)	enzyme activity, inhibitor	10 µM	remaining activity	96%
CC/C(=N\NC(=O)NCc1cccc(O)c1)c1ccc(O)c(C)c1O	enzyme activity, inhibitor	0.1 µM	inhibition	4.6%
COc1cc(Nc2cnc(C#N)c(O[C@H](C)CN(C)C)n2)ncc1-c1cnn(C)c1	enzyme activity, inhibitor, radiometric	1 µM	remaining activity	58%
CC(C)(C)c1nc(-c2cccc(NS(=O)(=O)c3c(F)cccc3F)c2F)c(-c2ccnc(N)n2)s1	enzyme activity, inhibitor, radiometric	1 µM	remaining activity	100%
CC(C)(O)[C@H]1CC[C@H](Nc2ccc3ncc(-c4cccc(C(F)(F)F)c4)n3n2)CC1	enzyme activity, inhibitor	1 µM	remaining activity	3.14%
O=C1NC(=O)c2cc(Nc3ccc(F)cc3)c(Nc3ccc(F)cc3)cc21	cell-free assay	0.5 µM	remaining signal	105%
Nc1nc(NC2CCCCC2)sc1C(=O)c1ccccc1	enzyme activity, inhibitor	10 µM	remaining activity	69%
COc1cc(Nc2c(C#N)cnc3cc(OCCCN4CCN(C)CC4)c(OC)cc23)c(Cl)cc1Cl	cell-free assay	0.5 µM	remaining signal	97.7%
O=C(O)[C@H]1[C@H](Cn2nnc3ccccc3c2=O)CC[C@@H]1C(=O)c1ccc(OCCC2CCOCC2)cc1	cell-free assay, competition with immobilised ligand	1 µM	remaining binding	86%
O=C(Nc1cnn(-c2csc(C(=O)NC3COC3)c2)c1)Nc1ccccc1Cl	enzyme activity, inhibitor	5 µM	remaining activity	61.2%
Cc1cc(-n2nc(Cc3cc(F)cc(C(F)(F)F)c3)nc2C)ccc1C(N)=O	cell-free assay, competition with immobilised ligand	1 µM	remaining binding	100%
FC(F)c1nc2ccccc2n1-c1nc(N2CCOCC2)nc(N2CCOCC2)n1	enzyme activity, inhibitor	10 µM	remaining activity	76%
Cc1noc([C@H]2C[C@@H](c3ccc(C(F)(F)F)cc3)CN(C(=O)N3CCS(=O)(=O)C3)C2)n1	cell-free assay, competition with immobilised ligand	1 µM	remaining binding	91%
Cc1ccc(C(=O)Nc2ccc(CN3CCN(C)CC3)c(C(F)(F)F)c2)cc1C#Cc1cnc2cccnn12	enzyme activity, inhibitor	23.5 nM	remaining activity	100%
CN(C)C(=O)Cn1cc(-c2nc([C@@](C)(c3ccc(-c4cnc(N)nc4)cc3)C3CC3)no2)cn1	cell-free assay, competition with immobilised ligand	1 µM	remaining binding	96%
O=C(CSc1nc2nccnc2c(=O)n1CCc1ccccc1)Nc1nccs1	enzyme activity, inhibitor	10 µM	inhibition	-7%
CNC(=O)c1cc(Oc2ccc(NC(=O)Nc3ccc(Cl)c(C(F)(F)F)c3)cc2)ccn1	enzyme activity, inhibitor	0.3 µM	inhibition	-12%
O=c1nc(-c2ccccn2)sc2ccccc12	binding, competition with immobilised ligand	1 µM	remaining binding	100%
